Laboratory results published in ChEMBL document CHEMBL4152188, “Design, synthesis and biological evaluation of C(4) substituted monobactams as antibacterial agents against multidrug-resistant Gram-negative bacteria” (Eur J Med Chem, 2018).
In brackets after ≈: the same amount, converted by molar mass.

Legend:
Escherichia coli [1] = assay: Antibacterial activity against extended-spectrum beta-lactamase producing Escherichia coli isolate 106342 after 18 hrs in presence of BPL by CLSI broth microdilution method; format: functional; conditions: isolate 106342, 18 h
In short: (§1)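 CLSI broth microdilution against clinical isolates (ESBL E. coli, KPC-2 MDR K. pneumoniae, IMP-4 MDR P. aeruginosa; five per species). Iron limitation: Mueller-Hinton broth supplemented with 16 mg/liter 2,2'-bipyridyl to complex iron and induce iron uptake systems. Read-out: MIC.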

[2] = Elimination half life in human liver microsomes at 0.1 uM pre-incubated with compound followed by NADPH addition and measured after 60 mins by LC-MS/MS analysis; format: ADME, microsome; conditions: read-out: beta t1/2
Klebsiella pneumoniae [3] = assay: Antibacterial activity against KPC-2 producing Klebsiella pneumoniae isolate 209735 after 18 hrs by CLSI broth microdilution method; format: functional; conditions: isolate 209735, 18 h
Klebsiella pneumoniae [4] = assay: Antibacterial activity against KPC-2 producing Klebsiella pneumoniae isolate 212423 after 18 hrs by CLSI broth microdilution method; format: functional; conditions: isolate 212423, 18 h
Klebsiella pneumoniae [5] = assay: Antibacterial activity against KPC-2 producing Klebsiella pneumoniae isolate 212229 after 18 hrs by CLSI broth microdilution method; format: functional; conditions: isolate 212229, 18 h
Escherichia coli [6] = assay: Selectivity index, ratio of MIC for against extended-spectrum beta-lactamase producing Escherichia coli isolate 106342 to MIC for extended-spectrum beta-lactamase producing Escherichia coli isolate 106342 in presence of BPL; format: functional
Pseudomonas aeruginosa [7] = assay: Antibacterial activity against IMP-4 producing Pseudomonas aeruginosa isolate 212886 after 18 hrs in presence of BPL by CLSI broth microdilution method; format: functional; conditions: isolate 212886, 18 h; in short: as §1
Escherichia coli [8] = assay: Selectivity index, ratio of MIC for against extended-spectrum beta-lactamase producing Escherichia coli isolate 212648 to MIC for extended-spectrum beta-lactamase producing Escherichia coli isolate 212648 in presence of BPL; format: functional
Klebsiella pneumoniae [9] = assay: Selectivity index, ratio of MIC for against KPC-2 producing Klebsiella pneumoniae isolate 212423 to MIC for against KPC-2 producing Klebsiella pneumoniae isolate 212423 in presence of BPL; format: functional
Klebsiella pneumoniae [10] = assay: Antibacterial activity against KPC-2 producing Klebsiella pneumoniae isolate 212232 after 18 hrs in presence of BPL by CLSI broth microdilution method; format: functional; conditions: isolate 212232, 18 h; in short: as §1
Pseudomonas aeruginosa [11] = assay: Selectivity index, ratio of MIC for against IMP-4 producing Pseudomonas aeruginosa isolate 212886 to MIC for against IMP-4 producing Pseudomonas aeruginosa isolate 212886 in presence of BPL; format: functional
Pseudomonas aeruginosa [12] = assay: Antibacterial activity against IMP-4 producing Pseudomonas aeruginosa isolate 207272 after 18 hrs in presence of BPL by CLSI broth microdilution method; format: functional; conditions: isolate 207272, 18 h; in short: as §1
Escherichia coli [13] = assay: Antibacterial activity against extended-spectrum beta-lactamase producing Escherichia coli isolate 209285 after 18 hrs by CLSI broth microdilution method; format: functional; conditions: isolate 209285, 18 h
Pseudomonas aeruginosa [14] = assay: Selectivity index, ratio of MIC for against IMP-4 producing Pseudomonas aeruginosa isolate 209321 to MIC for against IMP-4 producing Pseudomonas aeruginosa isolate 209321 in presence of BPL; format: functional
Klebsiella pneumoniae [15] = assay: Selectivity index, ratio of MIC for against KPC-2 producing Klebsiella pneumoniae isolate 209632 to MIC for against KPC-2 producing Klebsiella pneumoniae isolate 209632 in presence of BPL; format: functional
Pseudomonas aeruginosa [16] = assay: Antibacterial activity against IMP-4 producing Pseudomonas aeruginosa isolate 212886 after 18 hrs by CLSI broth microdilution method; format: functional; conditions: isolate 212886, 18 h
Pseudomonas aeruginosa [17] = assay: Antibacterial activity against IMP-4 producing Pseudomonas aeruginosa isolate 209321 after 18 hrs by CLSI broth microdilution method; format: functional; conditions: isolate 209321, 18 h
Escherichia coli [18] = assay: Selectivity index, ratio of MIC for against extended-spectrum beta-lactamase producing Escherichia coli isolate 208687 to MIC for extended-spectrum beta-lactamase producing Escherichia coli isolate 208687 in presence of BPL; format: functional
Escherichia coli [19] = assay: Antibacterial activity against Escherichia coli isolate 210737 after 18 hrs in presence of BPL by CLSI broth microdilution method; format: functional; conditions: isolate 210737, 18 h; in short: as §1
Pseudomonas aeruginosa [20] = assay: Antibacterial activity against IMP-4 producing Pseudomonas aeruginosa isolate 207272 after 18 hrs by CLSI broth microdilution method; format: functional; conditions: isolate 207272, 18 h
Pseudomonas aeruginosa [21] = assay: Selectivity index, ratio of MIC for against IMP-4 producing Pseudomonas aeruginosa isolate 207272 to MIC for against IMP-4 producing Pseudomonas aeruginosa isolate 207272 in presence of BPL; format: functional
Klebsiella pneumoniae [22] = assay: Antibacterial activity against KPC-2 producing Klebsiella pneumoniae isolate 209735 after 18 hrs in presence of BPL by CLSI broth microdilution method; format: functional; conditions: isolate 209735, 18 h; in short: as §1
[23] = Metabolic bioavailability in human liver microsomes at 0.1 uM pre-incubated with compound followed by NADPH addition and measured after 60 mins by LC-MS/MS analysis; format: ADME, microsome
Pseudomonas aeruginosa [24] = assay: Antibacterial activity against IMP-4 producing Pseudomonas aeruginosa isolate 208247 after 18 hrs by CLSI broth microdilution method; format: functional; conditions: isolate 208247, 18 h
Escherichia coli [25] = assay: Antibacterial activity against extended-spectrum beta-lactamase producing Escherichia coli isolate 106342 after 18 hrs by CLSI broth microdilution method; format: functional; conditions: isolate 106342, 18 h
[26] = Intrinsic clearance in mouse liver microsomes assessed per g protein at 0.1 uM pre-incubated with compound followed by NADPH addition and measured after 60 mins by LC-MS/MS analysis; format: ADME, microsome; conditions: 1 h
In short: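 Liver microsomes, 0.33 mg/mL microsomal protein, with an NADP+-regenerating system. Test article at 0.1 µM, incubated at 37°C. Samples were taken at 0, 7, 17, 30 and 60 min, and parent compound was measured by MS. Half-life, intrinsic clearance (ml/min/g protein) and MF (%) are derived from parent loss.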

Escherichia coli [27] = assay: Antibacterial activity against extended-spectrum beta-lactamase producing Escherichia coli isolate 208687 after 18 hrs in presence of BPL by CLSI broth microdilution method; format: functional; conditions: isolate 208687, 18 h; in short: as §1
Escherichia coli [28] = assay: Antibacterial activity against extended-spectrum beta-lactamase producing Escherichia coli isolate 212648 after 18 hrs in presence of BPL by CLSI broth microdilution method; format: functional; conditions: isolate 212648, 18 h; in short: as §1
Klebsiella pneumoniae [29] = assay: Selectivity index, ratio of MIC for against KPC-2 producing Klebsiella pneumoniae isolate 212229 to MIC for against KPC-2 producing Klebsiella pneumoniae isolate 212229 in presence of BPL; format: functional
Escherichia coli [30] = assay: Antibacterial activity against Escherichia coli isolate 210737 after 18 hrs by CLSI broth microdilution method; format: functional; conditions: isolate 210737, 18 h
Escherichia coli [31] = assay: Selectivity index, ratio of MIC for against Escherichia coli isolate 210737 to MIC for Escherichia coli isolate 210737 in presence of BPL; format: functional
Klebsiella pneumoniae [32] = assay: Selectivity index, ratio of MIC for against KPC-2 producing Klebsiella pneumoniae isolate 209735 to MIC for against KPC-2 producing Klebsiella pneumoniae isolate 209735 in presence of BPL; format: functional
Pseudomonas aeruginosa [33] = assay: Antibacterial activity against IMP-4 producing Pseudomonas aeruginosa isolate 209321 after 18 hrs in presence of BPL by CLSI broth microdilution method; format: functional; conditions: isolate 209321, 18 h; in short: as §1
Escherichia coli [34] = assay: Antibacterial activity against extended-spectrum beta-lactamase producing Escherichia coli isolate 209285 after 18 hrs in presence of BPL by CLSI broth microdilution method; format: functional; conditions: isolate 209285, 18 h; in short: as §1

`CC(C)C(O/N=C(\C(=O)N[C@@H]1C(=O)N(S(=O)(=O)O)[C@@H]1Cn1cc(COCc2cc(=O)c(O)cn2O)nn1)c1csc(N)n1)c1cc(=O)c(O)cn1O` (stereo partly drawn) gave an MIC (Escherichia coli [1]) of 8 mg/L, a half-life at 0.1 µM [2] of 1.33 h and an MIC (Klebsiella pneumoniae [3]) of 2 mg/L (≈ 2.61 µM). For the same molecule, the MIC (Klebsiella pneumoniae [4]) was 2 mg/L (≈ 2.61 µM), the MIC (Klebsiella pneumoniae [5]) was 2 mg/L (≈ 2.61 µM) and the “Selectivity Index” value (Escherichia coli [6]) was 2. For the same molecule, the MIC (Pseudomonas aeruginosa [7]) was 1 mg/L, the “Selectivity Index” value (Escherichia coli [8]) was 2 and the “Selectivity Index” value (Klebsiella pneumoniae [9]) was 8. For the same molecule, the MIC (Klebsiella pneumoniae [10]) was 0.25 mg/L, the “Selectivity Index” value (Pseudomonas aeruginosa [11]) was 4 and the MIC (Pseudomonas aeruginosa [12]) was 2 mg/L. For the same molecule, the MIC (Escherichia coli [13]) was 16 mg/L (≈ 20.9 µM), the “Selectivity Index” value (Pseudomonas aeruginosa [14]) was 2 and the “Selectivity Index” value (Klebsiella pneumoniae [15]) was 8. The MIC (Pseudomonas aeruginosa [16]) was 4 mg/L (≈ 5.22 µM), the MIC (Pseudomonas aeruginosa [17]) was 8 mg/L (≈ 10.4 µM) and the “Selectivity Index” value (Escherichia coli [18]) was 16. The MIC (Escherichia coli [19]) was 8 mg/L, the MIC (Pseudomonas aeruginosa [20]) was 16 mg/L (≈ 20.9 µM) and the “Selectivity Index” value (Pseudomonas aeruginosa [21]) was 8. For the same molecule, the MIC (Klebsiella pneumoniae [22]) was 0.25 mg/L, the Fh at 1 h, 0.1 µM [23] was 42.8% and the MIC (Pseudomonas aeruginosa [24]) was 4 mg/L (≈ 5.22 µM). For the same molecule, the MIC (Escherichia coli [25]) was 16 mg/L (≈ 20.9 µM), the CLint [26] was 27.1 mL/min/g and the MIC (Escherichia coli [27]) was 1 mg/L. The MIC (Escherichia coli [28]) was 8 mg/L, the “Selectivity Index” value (Klebsiella pneumoniae [29]) was 8 and the MIC (Escherichia coli [30]) was 16 mg/L (≈ 20.9 µM). For the same molecule, the “Selectivity Index” value (Escherichia coli [31]) was 2, the “Selectivity Index” value (Klebsiella pneumoniae [32]) was 8 and the MIC (Pseudomonas aeruginosa [33]) was 4 mg/L. The MIC (Escherichia coli [34]) was 8 mg/L.
`CC(C)C(O/N=C(\C(=O)N[C@@H]1C(=O)N(S(=O)(=O)O)[C@@H]1CCl)c1csc(N)n1)c1cc(=O)c(O)cn1O` (stereo partly drawn) showed an MIC (Escherichia coli [1]) of 0.25 mg/L, a half-life at 0.1 µM [2] of 3.15 h and an MIC (Klebsiella pneumoniae [3]) of 32 mg/L (≈ 56.6 µM). For the same molecule, the MIC (Klebsiella pneumoniae [4]) was 0.5 mg/L (≈ 0.885 µM), the MIC (Klebsiella pneumoniae [5]) was 0.5 mg/L (≈ 0.885 µM) and the “Selectivity Index” value (Escherichia coli [6]) was 4. The MIC (Pseudomonas aeruginosa [7]) was 8 mg/L, the “Selectivity Index” value (Escherichia coli [8]) was 4 and the “Selectivity Index” value (Klebsiella pneumoniae [9]) was 1. For the same molecule, the MIC (Klebsiella pneumoniae [10]) was 0.5 mg/L, the “Selectivity Index” value (Pseudomonas aeruginosa [11]) was 1 and the MIC (Pseudomonas aeruginosa [12]) was 4 mg/L. The MIC (Escherichia coli [13]) was 0.5 mg/L (≈ 0.885 µM), the “Selectivity Index” value (Pseudomonas aeruginosa [14]) was 1 and the “Selectivity Index” value (Klebsiella pneumoniae [15]) was 1. The MIC (Pseudomonas aeruginosa [16]) was 8 mg/L (≈ 14.2 µM), the MIC (Pseudomonas aeruginosa [17]) was 8 mg/L (≈ 14.2 µM) and the “Selectivity Index” value (Escherichia coli [18]) was 2. For the same molecule, the MIC (Escherichia coli [19]) was 0.25 mg/L, the MIC (Pseudomonas aeruginosa [20]) was 8 mg/L (≈ 14.2 µM) and the “Selectivity Index” value (Pseudomonas aeruginosa [21]) was 2. It also gave an MIC (Klebsiella pneumoniae [22]) of 8 mg/L, a Fh at 1 h, 0.1 µM [23] of 63.9% and an MIC (Pseudomonas aeruginosa [24]) of 8 mg/L (≈ 14.2 µM). It also gave an MIC (Escherichia coli [25]) of 1 mg/L (≈ 1.77 µM), a CLint [26] of 29 mL/min/g and an MIC (Escherichia coli [27]) of 0.25 mg/L. For the same molecule, the MIC (Escherichia coli [28]) was 0.25 mg/L, the “Selectivity Index” value (Klebsiella pneumoniae [29]) was 2 and the MIC (Escherichia coli [30]) was 1 mg/L (≈ 1.77 µM). For the same molecule, the “Selectivity Index” value (Escherichia coli [31]) was 4, the “Selectivity Index” value (Klebsiella pneumoniae [32]) was 4 and the MIC (Pseudomonas aeruginosa [33]) was 8 mg/L. It also gave an MIC (Escherichia coli [34]) of 0.5 mg/L.
